5 compounds from ChEMBL document CHEMBL5108081, “Development of an N-Terminal BRD4 Bromodomain-Targeted Degrader” (ACS Med Chem Lett, 2022) can be followed below.

pIC50: −log10 of the molar value. Active and inactive are the calls of the source. The rule behind the calls is not given here.

The species entered for data set [1] is Homo sapiens. The data set is described as follows: Ratio IC50 for inhibition of BRD2-BD2 (unknown origin) over inhibition of His9-tagged BRD4-BD1 (unknown origin).
Data set [2] is filed under the species Homo sapiens. The data set is described as follows: Ratio IC50 for inhibition of BRD3-BD1 (unknown origin) over inhibition of His9-tagged BRD4-BD1 (unknown origin).
Data set [3] is filed under the species Homo sapiens. The data set can be described thus: Ratio IC50 for inhibition of BRD3-BD2 (unknown origin) over inhibition of His9-tagged BRD4-BD1 (unknown origin).
In data set [4] the target is T1, Bromodomain-containing protein 3 (Homo sapiens, UniProt Q15059). The data set can be described thus: Inhibition of BRD3-BD1 (unknown origin) measured by AlphaScreen assay. Put shortly: (§1)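 Commercial AlphaScreen displacement assay run by an outside service on a panel of BET bromodomains. Values are the means of duplicate experiments.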
For orientation: Bead proximity is the source of the signal in Alpha formats.

The target in data set [5] is T1, Bromodomain-containing protein 3. The data set is described as follows: Inhibition of BRD3-BD2 (unknown origin) measured by AlphaScreen assay. Put shortly:
as §1

Data set [6] concerns the target T2, Bromodomain-containing protein 2 (Homo sapiens, UniProt P25440). The data set can be described thus: Inhibition of BRD2-BD2 (unknown origin) measured by AlphaScreen assay. Put shortly: as §1
Data set [7] addresses T2, Bromodomain-containing protein 2. The data set can be described thus: Inhibition of BRD2-BD1 (unknown origin) measured by AlphaScreen assay. A digest of the protocol:
as §1

Data set [8] deals with T3, Protein cereblon/Bromodomain-containing protein 4 (Homo sapiens, UniProt O60885+Q96SW2). The data set is described as follows: Protac activity at CRBN/BRD4-BD1 in human MM1.S cells assessed as induction of BRD4-BD1 degradation measured after 24 hrs by western blot analysis relative to control. It counts as cell-based. Put shortly:
(§2)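 MM.1S cells were treated for 24 h, and BRD4 was probed by western blot. Band densitometry was quantified from three biological replicate blots.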
On the technique in general: A western blot detects proteins with antibodies after separation by electrophoresis.

The target of data set [9] is T3, Protein cereblon/Bromodomain-containing protein 4. The data set can be described thus: Binding affinity to GST-tagged CRBN/6xHis-tagged BRD4-BD1 (unknown origin) assessed as ternary complex formation measured by TR-FRET assay. It is filed as protein assay. In general terms: Time-resolved FRET reads energy transfer from a long-lived donor to a nearby acceptor.
Data set [10] has the same target. The data set is described as follows: Protac activity at CRBN/BRD4-BD1 in human MM1.S cells assessed as induction of BRD4-BD1 degradation measured after 24 hrs by western blot analysis. It is filed as cell-based. A digest of the protocol:
as §2

A further data set deals with MM1.S. The data set can be described thus: Cytotoxicity against human MM1.S cells assessed as downregulation of cMyc expression. It is filed as toxicity, cell-based.
The target in data set [11] is T3, Protein cereblon/Bromodomain-containing protein 4. The data set can be described thus: Protac activity at CRBN/BRD4-BD1 in human MM1.S cells assessed as induction of BRD4-BD1 degradation measured at 5 uM after 8 hrs by western blot analysis. It counts as cell-based. Put shortly:
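Time-course study in MM.1S cells with BRD4 levels followed by western blot at successive time points. BRD2, BRD3 and cMyc were also probed.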

The target is the same in data set [12]. The data set is described as follows: Protac activity at Halo-tagged CRBN/BRD4-BD1-NanoLuc fusion protein expressed in human HEK293T cells assessed as induction of BRD4-BD1 degradation at 0.2 uM measured by NanoBRET assay. It counts as cell-based.
For data set [13] the target is unchanged. The data set can be described thus: Binding affinity to GST-tagged CRBN/6xHis-tagged BRD4-BD1 (unknown origin) assessed as induction of dimerization of CRBN/BRD4-BD1 at 4.6 nM measured by TR-FRET assay. It counts as protein assay.
Data set [14] has the same target. The data set is described as follows: Protac activity at CRBN/BRD4-BD1 in human MM1.S cells assessed as induction of BRD4-BD1 degradation measured at 1 uM in presence of 0.01 to 1 uM iBET-BD2 measured by Western blot analysis. It is filed as cell-based. A digest of the protocol:
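Rescue experiment in MM.1S cells: the degrader was co-treated with a pan-BD1 inhibitor, the proteasome inhibitor MG132, the neddylation inhibitor MLN4924 or the pan-BD2 inhibitor iBET-BD2. BRD4 was then read by western blot against an untreated control on the same gel.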

For data set [15] the target is unchanged. The data set is described as follows: Binding affinity to GST-tagged CRBN/6xHis-tagged BRD4-BD2 (unknown origin) assessed as induction of dimerization of CRBN/BRD4-BD2 measured by TR-FRET assay. It is filed as protein assay.
The target is the same in data set [16]. The data set is described as follows: Binding affinity to GST-tagged CRBN/6xHis-tagged BRD4-BD1 (unknown origin) assessed as induction of dimerization of CRBN/BRD4-BD1 measured by TR-FRET assay. It is filed as protein assay.
For data set [17], the species on record is Homo sapiens. The data set is described as follows: Ratio IC50 for inhibition of BRD4-BD2 (unknown origin) over inhibition of His9-tagged BRD4-BD1 (unknown origin).
The species named for data set [18] is Homo sapiens. The data set is described as follows: Ratio IC50 for inhibition of BRD2-BD1 (unknown origin) over inhibition of His9-tagged BRD4-BD1 (unknown origin).

T3 sequence (Q96SW2 whole entry, looked up, other chains not shown): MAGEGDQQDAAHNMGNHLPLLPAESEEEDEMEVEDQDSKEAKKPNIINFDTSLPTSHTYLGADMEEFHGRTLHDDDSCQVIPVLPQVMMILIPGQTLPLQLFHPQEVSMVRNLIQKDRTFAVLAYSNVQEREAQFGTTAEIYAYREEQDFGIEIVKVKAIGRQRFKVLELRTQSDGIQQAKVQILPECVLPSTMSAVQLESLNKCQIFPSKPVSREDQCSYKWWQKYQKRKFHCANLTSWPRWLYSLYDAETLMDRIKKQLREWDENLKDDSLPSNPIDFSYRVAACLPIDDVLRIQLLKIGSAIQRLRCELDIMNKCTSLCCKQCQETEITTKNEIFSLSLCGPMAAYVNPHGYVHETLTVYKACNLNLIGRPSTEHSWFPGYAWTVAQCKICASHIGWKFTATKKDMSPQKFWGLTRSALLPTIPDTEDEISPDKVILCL
T1 sequence (Q15059 whole entry): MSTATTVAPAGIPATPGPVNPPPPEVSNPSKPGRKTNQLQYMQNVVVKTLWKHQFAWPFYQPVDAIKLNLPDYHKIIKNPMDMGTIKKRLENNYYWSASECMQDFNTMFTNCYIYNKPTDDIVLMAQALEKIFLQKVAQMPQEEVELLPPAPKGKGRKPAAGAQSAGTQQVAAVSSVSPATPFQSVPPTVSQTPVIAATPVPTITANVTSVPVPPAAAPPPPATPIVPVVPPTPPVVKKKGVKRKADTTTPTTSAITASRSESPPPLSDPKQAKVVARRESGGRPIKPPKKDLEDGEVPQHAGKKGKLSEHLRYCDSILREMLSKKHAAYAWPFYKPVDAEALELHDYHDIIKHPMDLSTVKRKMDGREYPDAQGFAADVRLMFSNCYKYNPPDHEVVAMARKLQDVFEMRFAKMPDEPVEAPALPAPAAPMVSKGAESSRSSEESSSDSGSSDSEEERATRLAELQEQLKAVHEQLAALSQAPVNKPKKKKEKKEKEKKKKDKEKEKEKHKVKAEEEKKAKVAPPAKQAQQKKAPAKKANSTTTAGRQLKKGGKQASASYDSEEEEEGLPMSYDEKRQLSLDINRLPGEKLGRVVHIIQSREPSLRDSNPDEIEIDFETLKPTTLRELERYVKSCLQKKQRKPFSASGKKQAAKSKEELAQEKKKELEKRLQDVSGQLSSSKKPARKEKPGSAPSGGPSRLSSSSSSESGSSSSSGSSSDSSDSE
T2 sequence (P25440 whole entry): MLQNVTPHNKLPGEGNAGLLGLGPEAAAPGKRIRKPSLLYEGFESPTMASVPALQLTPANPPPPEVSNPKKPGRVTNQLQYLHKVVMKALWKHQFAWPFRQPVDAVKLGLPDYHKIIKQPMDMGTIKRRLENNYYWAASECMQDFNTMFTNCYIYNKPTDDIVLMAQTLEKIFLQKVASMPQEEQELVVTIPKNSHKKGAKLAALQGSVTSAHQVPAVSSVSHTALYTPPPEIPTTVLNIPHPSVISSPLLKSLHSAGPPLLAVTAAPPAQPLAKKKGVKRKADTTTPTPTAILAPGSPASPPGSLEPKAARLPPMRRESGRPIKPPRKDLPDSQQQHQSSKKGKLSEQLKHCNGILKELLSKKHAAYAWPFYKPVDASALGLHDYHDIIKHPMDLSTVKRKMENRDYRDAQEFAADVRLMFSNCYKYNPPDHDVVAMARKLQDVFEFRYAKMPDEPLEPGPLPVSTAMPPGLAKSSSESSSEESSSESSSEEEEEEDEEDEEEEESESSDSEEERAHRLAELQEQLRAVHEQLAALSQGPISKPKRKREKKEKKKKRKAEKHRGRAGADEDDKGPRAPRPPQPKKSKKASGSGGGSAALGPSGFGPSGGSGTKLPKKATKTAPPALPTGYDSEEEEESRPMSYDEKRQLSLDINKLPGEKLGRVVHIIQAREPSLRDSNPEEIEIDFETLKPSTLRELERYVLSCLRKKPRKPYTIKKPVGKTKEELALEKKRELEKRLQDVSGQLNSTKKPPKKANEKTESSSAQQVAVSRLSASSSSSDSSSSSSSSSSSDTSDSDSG

With `Cc1cc(C)cc(Nc2nccc(-c3c(-c4ccc(F)cc4)ncn3C3CCNCC3)n2)c1`, the Ratio IC50 in the data set filed under Homo sapiens [1], in the data set filed under Homo sapiens [2] and in the data set listed under Homo sapiens [3] was 6 each time.

For `Cc1ccc(C(C)C)cc1Oc1nccc(-c2c(-c3ccc(C(F)(F)F)cc3)ncn2C2CCNCC2)n1`, the pIC50 (in general, the negative decadic logarithm of the IC50, by convention in mol/L) in [4] is 6.00; in [5], 4.12; in [6], 5.15; in [7] it was 6.55.

On to `Cc1ccc(C(C)C)cc1Oc1nccc(-c2c(-c3ccc(C(F)(F)F)cc3)ncn2C2CCN(CCOCCOCCNC(=O)COc3cccc4c3C(=O)N(C3CCC(=O)NC3=O)C4=O)CC2)n1` (configuration not stated), for which the Activity in data set [8] is 77%; in the data set on MM1.S, “Non-Toxic”. The result in data set [9], in data set [11], in data set [12], in data set [13] and in [14] was Active. In data set [10], the DC50 (in general, the concentration at which degradation of the target reaches its halfway point) stood at 0.28 µM.

In the case of `Cc1sc2c(c1C)C(c1ccc(Cl)cc1)=N[C@@H](CC(=O)NCCCCNC(=O)COc1cccc3c1C(=O)N(C1CCC(=O)NC1=O)C3=O)c1nnc(C)n1-2` (some centres not stated), the result in data set [15] and in data set [16] was Active.

In the case of `Cc1cc(C)cc(Nc2nccc(-c3c(-c4ccc(C(F)(F)F)cc4)ncn3C3CCN(CCN)CC3)n2)c1`, the Ratio IC50 in the data set listed under Homo sapiens [1], in the data set filed under Homo sapiens [2], in the data set filed under Homo sapiens [3], in the data set listed under Homo sapiens [17] and in the data set filed under Homo sapiens [18] was 9 each time.
